Experimental data as given in ChEMBL document CHEMBL1141433, “Tauramamide, a lipopeptide antibiotic produced in culture by Brevibacillus laterosporus isolated from a marine habitat: structure elucidation and synthesis” (2007).
≈ marks a conversion by molar mass, not a printed value. Calls of active or inactive are those of the source. No cut-off for these calls is given here.

Key:
Format in all cases: functional
Enterococcus sp. = assay: Antimicrobial activity against Enterococcus sp. by Alamar blue assay
Procedure, shortened: (§1)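 1:2 serial dilution in liquid culture; compound dissolved in DMSO or EtOH. Bacteria grown in TSB+ (5 g/L NaCl); C. albicans in Sabouraud or TSB+. Alamar Blue redox indicator read by colour: blue/purple means growth inhibited, bright pink means growth.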

Candida albicans [1] = assay: Antimicrobial activity against Candida albicans by agar extract inclusion assay
Procedure, shortened: (§2)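 Compound dissolved in DMSO or EtOH and mixed into Mueller Hinton agar cooled to 50 °C. Agar serially diluted 1:2 with more cooled agar. Pathogens spotted on the surface at about 2.5 × 10⁵ cells/mL inoculum. Plates incubated overnight at 37 °C and scored for growth inhibition to give the MIC.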

Candida albicans [2] = assay: Antimicrobial activity against Candida albicans by Alamar blue assay; procedure, shortened: as §1
Staphylococcus aureus [3] = assay: Antimicrobial activity against methicillin-resistant Staphylococcus aureus by agar extract inclusion assay; procedure, shortened: as §2
Staphylococcus aureus [4] = assay: Antimicrobial activity against methicillin-resistant Staphylococcus aureus by Alamar blue assay; procedure, shortened: as §1

Compound | MIC (Enterococcus sp.) [µg/mL] | MIC (Candida albicans [1]) [µg/mL] | MIC (Candida albicans [2]) [µg/mL] | MIC (Staphylococcus aureus [3]) [µg/mL] | MIC (Staphylococcus aureus [4]) [µg/mL] | Activity (Candida albicans [2]) | Activity (Staphylococcus aureus [4])
CCOC(=O)[C@H](CCCNC(=N)N)NC(=O)[C@H](Cc1c[nH]c2ccccc12)NC(=O)[C@@H](CC(C)C)NC(=O)[C@H](CO)NC(=O)[C@@H](Cc1ccc(O)cc1)NC(=O)CCCCCC(C)C [TAURAMAMIDE ETHYL ESTER] | 0.1 (≈ 0.112 µM) | 75 (≈ 84.1 µM) | 200 (≈ 224 µM) | 9.4 (≈ 10.5 µM) | 25 (≈ 28 µM) |  | 
CC(C)CCCCCC(=O)N[C@H](Cc1ccc(O)cc1)C(=O)N[C@@H](CO)C(=O)N[C@H](CC(C)C)C(=O)N[C@@H](Cc1c[nH]c2ccccc12)C(=O)N[C@@H](CCCNC(=N)N)C(=O)O [TAURAMAMIDE] | 0.1 (≈ 0.116 µM) | 50 (≈ 57.9 µM) |  | 200 (≈ 231 µM) |  | inactive | inactive
